From the EternaBench riboswitch data

Tested on: MS2 coat protein
Experiment: apparent Kd, MS2 coat protein; higher = weaker binding; RNA-MaP array; FMN 200 µM where present
How it was run: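 The apparent Kd is the median of filtered binding-curve fits, one per cluster, to green signal normalised to red-channel RNA signal and control-cluster median Fmax. The clusters were on Illumina sequencing chips, and stalled E. coli RNA polymerase had transcribed the designs on them. Titration used SNAP-549-labelled MS2 coat protein from 0.7 or 1.5 nM, doubling to 3 µM, without and then with constant ligand, in 100 mM Tris-HCl pH 7.5, 80 mM KCl, 4 mM MgCl2, BSA, DTT, yeast tRNA and Tween-20.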

[1] = designed as: OFF switch for flavin mononucleotide, no ligand
[2] = ligand present: flavin mononucleotide, designed as: OFF switch for flavin mononucleotide
[3] = designed as: ON switch for flavin mononucleotide, no ligand
[4] = ligand present: flavin mononucleotide, designed as: ON switch for flavin mononucleotide

UUAUUAGCAGGAUAUAUCCGGGAUCACAUGAGGAUCACCCAUGUGACCGCUUGAGAUCCUAUAGAAGGGCUUUAUU
apparent Kd [1]: 0.0306 µM | apparent Kd [2]: 0.0563 µM

CAGCAAAAGUAGAAGGCAGUACUGAUUCAGUACUGAGGAUAUACAUGAGGAUCACCCAUGUAAUAUAGCUGAAUAAUAUAUUAU
apparent Kd [1]: 0.00617 µM | apparent Kd [2]: 0.00756 µM

AAUAUAAAGAGCUGGUAAAACUCGACAUGAGGAUCACCCAUGUAGGAUAUCAGCACGAUAAGUGCUGAGAAGGACAUCCAGCUC
apparent Kd [1]: 0.0154 µM | apparent Kd [2]: 0.0176 µM

CCGAAUAUGCAGGAUAUCGUAUCGGAGACGAUACGAGAAGGGCAAACAUGAGGAUCACCCAUGUUCCUUAACGG
apparent Kd [1]: 0.0191 µM | apparent Kd [2]: 0.0225 µM

UUGGACGUCGUAGGAUAUGUAGGAUAUUCCUACAUGAGGAUCACCCAUGUUGACAUGGAAGAAGGACAGACGGACGAUGUCCAU
apparent Kd [3]: 0.337 µM | apparent Kd [4]: 0.00852 µM

GAGGAGCAAGGAUAUACGAGGAUAUGGUAGGUUGGAGAGUGACAUGAGGAUCACCCAUGUAGAAGGUGCGAGGG
apparent Kd [1]: 0.0667 µM | apparent Kd [2]: 0.0559 µM

AAAAUACAUGAGGAUCACCCAUGUGAAAAUAUGGGAGGAUAUACCGAAAAAAAAAAAAAGGUAGAAGGCCCAAAAA
apparent Kd [3]: 0.0225 µM | apparent Kd [4]: 0.0325 µM

CCAUGUCUAUGAGGAUAUCCGAAUUAGCGUUUGACAACGAUGAGUUCUCCAGGAGAAGGCAUGGACAUGAGGAUCACCCAUGUA
apparent Kd [1]: 0.0296 µM | apparent Kd [2]: 0.0755 µM

CAUGUCCUCACAGGAUAUGCACCACUUUGUGGUGCAGAAGGGUGGAAACAUGAGGAUCACCCAUGUGGACAUGAUAUAUUUAAG
apparent Kd [3]: 0.142 µM | apparent Kd [4]: 0.0248 µM

GGGAGACAUGAGGAUCACCCAUGUGAAAACGUGCGAGGAUAUGUAUGGAAACCAUACUGUACAGAAGGCGUUUGUC
apparent Kd [3]: 0.0503 µM | apparent Kd [4]: 0.0477 µM

CAGUACUGAGGAUAUACAUGAGGAUCACCCAUGUCCCAAAAGUAGGAUACUACUAUUAGUAGAAGGCAGUACUG
apparent Kd [1]: 0.0374 µM | apparent Kd [2]: 0.323 µM

GUCUGAUUGUAGAAGGUACUUAAUACUCAUGUAACAUGAGGAUCACCCAUGUAUCAUCAAUAUUGUAAGGAUAUACAAAUCUCA
apparent Kd [3]: 0.15 µM | apparent Kd [4]: 0.0284 µM

AAUUGGAUGCAGAAGGCAUGGACGACUCGUCACAUUAACAUGAGGAUCACCCAUGUCAAAAGACAUGAGGAUAUGCAUCCUAAA
apparent Kd [3]: 0.233 µM | apparent Kd [4]: 0.0136 µM

CGUAGGAUCCAGAAGGCAUGAACAUGAGGAUCACCCAUGUCAAAAGACAUGAGGAUAUGGAUCCUACGAAAAGUGCGAAAGCAC
apparent Kd [3]: 0.019 µM | apparent Kd [4]: 0.00555 µM

AGCCGGGCCCAGAAGGUGCCAGCGAGAGCUGCACAUGAGGAUCACCCAUGUUGUCGGUGACGACGCAAGGAUAUGGGCCCGGCU
apparent Kd [3]: 0.0227 µM | apparent Kd [4]: 0.00717 µM

GCGUACAUAUCAGGAUAUCAUUGAAUGGAUUAACACAGUGAAUACAUGAGGAUCACCCAUGUGCUUGAGAAGGGAUUACAACGC
apparent Kd [1]: 0.0109 µM | apparent Kd [2]: 0.0094 µM

UGUGUCAUCGAGAAGGCCUCAACAUGAGGAUCACCCAUGUUGUAAUAUGGGAGGAUAUCGAUGAUACAGCUACGUUUCGUAGCA
apparent Kd [3]: 0.019 µM | apparent Kd [4]: 0.00611 µM

GGAUAGUACAGAGGAUAUACGUGCUAGAGAUACUAGCAAAAUUUCCUCACAUGAGGAUCACCCAUGUAGAAGGCUGUCCUAUCG
apparent Kd [1]: 0.00594 µM | apparent Kd [2]: 0.0518 µM

GUAUGCAUGAGGUAGGAUAUCCAAAACAAAACAUGAGGAUCACCCAUGUAAACAAACAACAAAUGGGAGAAGGACCACAUGUAUAC
apparent Kd [3]: 0.0244 µM | apparent Kd [4]: 0.0113 µM

AGUUAAUGCACAUGAGGAUCACCCAUGUCACUUUAUAGGAGACAGGAUAUGCAUGCCAUCAAUGUGCAGAAGGGUCACCACCGA
apparent Kd [3]: 0.0856 µM | apparent Kd [4]: 0.147 µM

CUGCAACAUGAGGAUCACCCAUGUAACCCAAUUAUAGGAUAUGUGAUGGUGAUCGACAUGACAGAAGGGUGAUUGG
apparent Kd [3]: 0.0388 µM | apparent Kd [4]: 0.149 µM

AACCUAUUACAGAAGGCCAGCUACAUGAGGAUCACCCAUGUCGAGUCAUGGAGGAUAUGUAGUAAUUUGCACGCGGACGAGUAC
apparent Kd [3]: 0.0526 µM | apparent Kd [4]: 0.00582 µM

UUUGUUUGCGGAGGAUAUAUAAGUGGAUCACCCAUAGAAGGCCGACAUGAGGAUCACCCAUGUUAGACAUGAGGAUCACCCAUG
apparent Kd [1]: 0.102 µM | apparent Kd [2]: 0.14 µM

UGGUACAUGGGAGGAUAUGGGUUGAUAACAUGAGGAUCACCCAUGUUAAAUAUGCCUCAUGGCAACUAGAAGGCCCAUGUACCU
apparent Kd [3]: 0.463 µM | apparent Kd [4]: 0.0951 µM

GACGUACAUGAGGAUCACCCAUGUACAGACGUACAAGGAUAUGUGUGGAAACCGUACUAUACAGAAGGUGUUUGUC
apparent Kd [3]: 0.0157 µM | apparent Kd [4]: 0.015 µM

ACUAUACGAGGAUAUACUGUCGGGCCUCAGACAUAAAUAAGACAUGAGGAUCACCCAUGUAGAAGGCGUUUACU
apparent Kd [1]: 0.0526 µM | apparent Kd [2]: 0.114 µM

ACAUGAGGAUCACCCAUGUUAUCAGGGACUUCAAUUAUUUGUAGAAGGAUGUUUUCUUGUUAGUCAUAGGAUAUACAAUUAAAU
apparent Kd [1]: 0.016 µM | apparent Kd [2]: 0.0153 µM

GUGUACAGAGGAUAUGCACGAGUAGUUACGAAAGUAACUAUACAUGAGGAUCACCCAUGUAGAAGGCUGUACAC
apparent Kd [1]: 0.0135 µM | apparent Kd [2]: 0.0166 µM

UCAUUUCAGAAAGGAUAUUAAUUCAUGACGAUACAUGAGGAUCACCCAUGUUAAGAAGGUUCUAAUACAAAUAAUGCAUUGUUC
apparent Kd [1]: 0.0132 µM | apparent Kd [2]: 0.0105 µM

UUUGUUUAUGUGAGGAUAUACUGUUUGUUUUGUUUGUAGAAGGUACAUGAGGAUCACCCAUGUUUUGUAUUUAU
apparent Kd [1]: 0.0215 µM | apparent Kd [2]: 0.0188 µM

UAGUAGAUCCGAGGAUAUACAAUCCGGAAACGGUACAUGAGGAUCACCCAUGUAGAAGGCGGAUCUACAGGUACUAAAGUACCG
apparent Kd [1]: 0.00619 µM | apparent Kd [2]: 0.00918 µM

AACUUGCGCACAGGAUAUCCACGGAGCGGACGUGGAGAAGGGUGACAUGAGGAUCACCCAUGUACGUAAGUCUAGAUCACUUCC
apparent Kd [3]: 0.199 µM | apparent Kd [4]: 0.0191 µM

UGAUAGGACAGAGGAUAUACGUGCUAGAGAUACUAGCAAAAUUAAAUAACAUGAGGAUCACCCAUGUAGAAGGCUGUCCUAUCU
apparent Kd [1]: 0.00501 µM | apparent Kd [2]: 0.00701 µM

UAUAUAUAGUAAGGAUAUGUAAUUAUUUAAUAAACAGAAGGUACUGACAUGAGGAUCACCCAUGUUUUAGUGUGGGCAUGUAGA
apparent Kd [1]: 0.0805 µM | apparent Kd [2]: 0.135 µM

AGAUAAUAGCAGAAGGGCCAUGGACAUGAGGAUCACCCAUGUAACGGUGGACUCAUUUGUGAAGGGCAGGAUAUGCAAUAAAGA
apparent Kd [1]: 0.16 µM | apparent Kd [2]: 0.0134 µM

UUACUAUAACAGAAGGCUAAAUAAUAUAUAAAUGGAGGAUAUGUUACAUGAGGAUCACCCAUGUUUCACCCACAUGAGGAUCAC
apparent Kd [1]: 0.0137 µM | apparent Kd [2]: 0.042 µM

UUUUUUCCUCAUGUACAUGAGGAACAUGAGGAUCACCCAUGUAGAAGGAUUUCCCUUAAAUUAAGAUAGGAUAUACAUAUUUUU
apparent Kd [1]: 0.0882 µM | apparent Kd [2]: 0.0616 µM

UUAGCAUACCGAGGAUAUUCAUAUAAUAAAUAAACAUGAGGAUCACCCAUGUGGCGAAAGCCUAGGGAGAAGGCGGAAUGCUAG
apparent Kd [3]: 0.171 µM | apparent Kd [4]: 0.0272 µM

GUUUGACAUGAGGAUCACCCAUGUGAGGAUAUCGGCUGGUACGUGUUGGCUGGCAUCUCGAGAAGGCACAUAGG
apparent Kd [1]: 0.134 µM | apparent Kd [2]: 0.0605 µM

AAAACAUGAGGAUCACCCAUGUAAAGAACGGUUAAUAAAUGUGAGGAUAUACUAAAAUUUACGUAGUAGAAGGCACUGGGUACA
apparent Kd [3]: 0.0208 µM | apparent Kd [4]: 0.0251 µM

ACAUGAGGAUCACCCAUGUAUACAUAGGAUAUUGGUGAUCAGGCAUGUUAUACAGGAUAUGUCUGCGAGAAGGAUGCACGUUGC
apparent Kd [3]: 0.68 µM | apparent Kd [4]: 0.476 µM

UAUAUAUAGUAAGGAUAUGUAUAUAAUUUAUAAACAGAAGGUACUGACAUGAGGAUCACCCAUGUUUUAGUGUGGGCAUGUAGA
apparent Kd [1]: 0.0727 µM | apparent Kd [2]: 0.141 µM

UCGGCGCGAGGAUAUGCGGUUCCUUCUUCGGGCCGGAGCGUACAUGAGGAUCACCCAUGUAGAAGGCGCGCCGC
apparent Kd [1]: 0.0136 µM | apparent Kd [2]: 0.0153 µM

ACCACAGACCAGAAGGGUGAUCGGCCAUGAUACACAGGAUAUGGUCACAUGAGGAUCACCCAUGUAUGGGUUGUGUGACCCAGC
apparent Kd [3]: 0.07 µM | apparent Kd [4]: 0.0917 µM

GCACAUGAUACAGGAUAUGUAUUGGAAUUUAUAAUGAGUUAUAUAAUAUUUACAGAAGGGUAUACAUGAGGAUCACCCAUGUGC
apparent Kd [1]: 0.0307 µM | apparent Kd [2]: 0.023 µM

GUAGCAUUGAGAGGAUAUCCAUAUCCGAAAGGGACAUGAGGAUCACCCAUGUCGCGAAAGCGGUGGGAGAAGGCUCUAUGCUAC
apparent Kd [3]: 0.00492 µM | apparent Kd [4]: 0.00501 µM

UUUGCAUUCCGAGGAUAUUCAUUUAAUGACUUCACAUGAGGAUCACCCAUGUGGCGAUUGCGCCGGGAGAAGGCGGUUUGCUUU
apparent Kd [3]: 0.0247 µM | apparent Kd [4]: 0.024 µM

UCGGGCAACCGAAAUAGGACGGCUGAGGAUAUGACAUGAGGAUCACCCAUGUACAGGGCCACAGGUCAGAAGGCAGCCUUUUGG
apparent Kd [1]: 0.161 µM | apparent Kd [2]: 0.0365 µM

UAAGCCGGGUCUGCAUGAGCUUACAUGAGGAUCACCCAUGUAAGAAGGGACGCUACGUUAAAGUGUCAGGAUAUUGCGAACGGG
apparent Kd [1]: 0.00526 µM | apparent Kd [2]: 0.00573 µM

GAGUAGUUGGGAGGAUAUCGAUUGUUAUAGAAUCGAGAAGGUUCUAACAUGAGGAUCACCCAUGUAGGACUAUUCCUGUGUAUC
apparent Kd [3]: 0.0718 µM | apparent Kd [4]: 0.0654 µM

UCAUUUAAUACAGGAUAUGUUAUUAUACAGUUGUUUGGUUAUUACAUUAUAACAGAAGGGUAGAACAUGAGGAUCACCCAUGUA
apparent Kd [3]: 0.179 µM | apparent Kd [4]: 0.0794 µM

AAAUAAGUUGCAGGAUAUUAUUUAUAAUAUAUAUAAGAAGGGCAACAAACCUCACAUGAGGAUCACCCAUGUACCCAUGCAUCU
apparent Kd [1]: 0.109 µM | apparent Kd [2]: 0.0447 µM

UUAGGCUUCUAGAAGGCGGUCCAGCUAGAGGACCGAGGAUAUAGGCACCUAACAUGAGGAUCACCCAUGUUAGUGAUUCCUCAA
apparent Kd [1]: 0.132 µM | apparent Kd [2]: 0.166 µM

GGAAAUCAUGUAGGAUAUGCAUGGCGAAGCUACGCAGAAGGACAUGAGGAUCACCCAUGUUAUAGCGUCCGAGAAAGGAUGCGA
apparent Kd [1]: 0.0556 µM | apparent Kd [2]: 0.114 µM
